High-throughput results as filed in PubChem BioAssay.
This is a sample that favours compounds with a hit; in the whole collection about 3.1% have one here.
CHO parental Ca – counter-screen: ATP calcium response change in parental CHO cells; parental CHO-K1, ATP-induced calcium, Fluo-8 fluorescence; inhibition, % at 5.6 µM; actives 0.63% (n = 330,000);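 active = inhibition above that plate's mean sample inhibition plus 3 SD, cut at about 26% in these data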;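 note: 0% = ATP-challenged DMSO wells and 100% = DMSO wells without ATP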
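Test system: untransfected parental CHO cell line; also added: ATP stimulus; dosing: 5.6 µM, single dose; signal: calcium-sensitive Fluo-8 fluorescence; measure: percent inhibition of ATP-evoked calcium rise, normalized to controls; benchmarks: low control ATP plus DMSO, high control DMSO only; replication: one well per compound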
GalR3 antag – antagonists of human GalR3. HEK293 GalR3-CNG cAMP membrane potential fluorescence; galR3 body fused to GalR1 C-terminus. inhibition, % at 3 µM. actives 0.44% (n = 360,000). AID 651719;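 active = inhibition above the screen-wide average plus 3 SD, cut at about 13% in these data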;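 note: forskolin and galanin both at EC90 stimulate the cells; cAMP rise reported by CNG channel membrane potential dye signal; 0% = forskolin plus galanin with DMSO and 100% = forskolin alone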
OX1R antag-1 – OX1R (human) antagonism; actives 1.8% (n = 330,000); inhibition, % at 6.6 µM; OX1R-expressing cells, FRET antagonist read-out; in the data active = inhibition mostly above about 38%, no sharp cut-off; inactive = mostly below about 40%;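 note: 0% = agonist challenge alone and 100% = reference antagonist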
Target sequence (O43613 whole entry, looked up): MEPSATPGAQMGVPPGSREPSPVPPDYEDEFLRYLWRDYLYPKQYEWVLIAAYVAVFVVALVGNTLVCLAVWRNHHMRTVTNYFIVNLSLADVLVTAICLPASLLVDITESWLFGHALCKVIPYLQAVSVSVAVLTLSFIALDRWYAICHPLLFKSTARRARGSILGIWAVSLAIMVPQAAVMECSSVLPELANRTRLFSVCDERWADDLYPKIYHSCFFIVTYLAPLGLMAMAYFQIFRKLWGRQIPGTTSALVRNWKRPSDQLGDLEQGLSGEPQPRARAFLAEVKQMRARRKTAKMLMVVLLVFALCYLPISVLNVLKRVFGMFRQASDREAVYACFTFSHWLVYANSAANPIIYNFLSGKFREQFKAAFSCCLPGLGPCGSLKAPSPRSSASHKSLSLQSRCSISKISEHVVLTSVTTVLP
OX1R antag-2 – antagonists of human orexin 1 receptor; actives 0.43% (n = 330,000); inhibition, % at 5 µM; AID 434989; CHO/OX1R cells, Fluo-8 calcium fluorescence, orexin A;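 active = inhibition above its plate's threshold, mean inhibition of all tested compounds on the plate plus 3 SD, cut at about 37% in these data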;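 note: 0% = orexin A challenge wells and 100% = SB-334867-A antagonist wells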
GPR7 antag – antagonists of human GPR7 (neuropeptides B/W receptor 1); inhibition, % at 4.4 µM; GPR7-expressing cells, fluorescence antagonist assay; actives 1.1% (n = 290,000); in the data active = inhibition above about 16%, passing the limit was not always enough;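 note: cells stimulated with the agonist NPW; 0% = agonist with vehicle and 100% = vehicle without agonist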
Starred values were filed as active, the others as inactive; · = not tested or not shown.

SMILES	CHO parental Ca	GalR3 antag	OX1R antag-1	OX1R antag-2	GPR7 antag
COc1ccc(CCNC(=O)c2cc3c(=O)n4ccccc4nc3n(CC3CCCO3)c2=N)cc1 (centres undefined)	·	-0.7	·	·	·
CCCCCCCCN1C(=O)[C@@H](CC(=O)N2CCCCC2)C[C@@]2(C(=O)OC)C1=C[C@H](C1CCCC1)O[C@@H]2C	·	1.2	·	·	·
Cc1ccc(Cl)cc1N1CCN(C(=O)C2CCN(S(=O)(=O)c3c(C)nn(C)c3C)CC2)CC1	35.5*	-4.1	11.7	25.4	9.2
C/C(=N\NC(=O)c1ccc([N+](=O)[O-])cc1)c1cc2ccccc2oc1=O	0.5	-9.3	67.9*	-1.8	-15.5
CCOC(=O)C(=O)N(C)c1c(CC)nc2c(OCc3cccc(OC)c3)cccn12	·	-8.2	·	·	·
O=C(N1CCOCC1)C12OC3CC(CC(C3)O1)O2	·	-5.9	·	·	·
CCOC(=O)Nc1ccc2c(c1)C(=NNC(=S)NC)c1ccccc1-2	·	-3.4	·	·	·
O=C(NN=C1c2ccccc2-c2ccccc21)c1ccccc1	-23.9	-8.0	33.8	-24.4	·
COc1ccc(-c2cc(C(=O)OCc3ccccn3)c3ccccc3n2)cc1	-44.2	-5.1	16.0	-40.5	1.6
N#Cc1cccc(C#N)c1Oc1ccc(S(=O)(=O)Nc2ccc(Cl)cc2)cc1	42.9*	3.9	12.6	13.2	15.4
CC12CCC3c4ccc(O)cc4CCC3C1CCC2=O (centres undefined)	-9.5	-1.6	28.3	-13.8	·
CCCCNC(=O)CCC(=O)NNc1nc2ccccc2c2nc(C)nn12	-1.4	-11.9	17.7	-14.1	-12.0
COc1ccccc1CC(=O)Nc1ccc([N+](=O)[O-])cc1O	1.0	-0.1	33.3	14.8	29.3*
O=S(=O)(c1ccc(SCCOc2ccc(Cl)cc2)nc1)N1CCCC1	30.0*	-3.4	-5.9	1.6	·
COc1ccc(OCC2CN(Cc3ccccc3)S(=O)(=O)CCO2)cc1 (centres undefined)	·	-5.7	·	·	·
CN1CCCN(c2ccc([N+](=O)[O-])cc2)CC1	-7.3	-8.6	23.0	-9.1	17.0
C=CCN1C(=O)S/C(=C/c2ccsc2)C1=O	3.4	-0.8	5.5	-14.6	-8.7
COc1ccc2sc(NC(=O)NC(=O)c3c(Cl)cccc3Cl)nc2c1	0.4	2.3	8.6	-23.3	19.6*
CSc1nc(NCc2ccco2)c2ccccc2n1	-16.4	2.4	23.9	-17.6	-7.9
CCCNC(=O)C1(C)CCCN(C(=O)c2cccc(C(F)(F)F)c2)C1 (centres undefined)	·	-7.5	·	·	·
COc1ccc(CNC(=O)CN2C(=O)NC(c3ccccc3)(c3ccccc3)C2=O)cc1	-21.0	-8.0	14.6	-0.6	·
CC(C)COC(=O)NCCOC(=O)Nc1cccc(Cl)c1	57.3*	-4.1	37.1	0.9	1.5
COc1ccc(Cc2c(-c3ccc(C)cc3)nc3cc(C)c(Br)c(C)n23)c(C)c1	·	-2.9	·	·	·
Nc1ncc2[nH]c(N)nc2n1	·	-4.0	·	·	·
Cc1cc(C(=O)NC2CC(C)(C)Cc3c2cnn3-c2ccccc2C)c(C)o1 (centres undefined)	-17.3	1.3	71.5*	-37.6	13.8
SMILES	CHO parental Ca	GalR3 antag	OX1R antag-1	OX1R antag-2	GPR7 antag
CCOC(=O)c1nn(-c2ccc(F)cc2)c(=O)c(C#N)c1C	-9.8	-4.8	53.9*	-11.2	-12.2
C[C@H](O)[C@@H]1C(=O)N2CCc3c([nH]c4cccc(-c5ccccc5)c34)[C@@H]2C[C@@H]1N(C)C(=O)OCc1ccccc1	·	-3.8	·	·	·
CCCCNc1c(-c2cccc(SC3CCCCC3)c2)nc2ccc(Cl)cn12	-40.0	1.9	29.3	-35.6	·
CC(C)n1[nH]c2ccccc2c1=O	·	-4.2	·	·	·
CN1CCN(S(=O)(=O)c2ccc(Sc3nc4ccccc4[nH]3)c3nsnc23)CC1	-11.3	-1.9	162.5*	-36.3	-3.0
CC(C)(C)N1C(=O)c2ccc(C(=O)Nc3nccs3)cc2C1=O	-28.2	-1.4	14.1	-33.7	-11.4
Cc1cccc(N=C2NC(=O)/C(=C/c3cccn3C)S2)c1C	-24.2	-1.0	5.0	-34.5	-6.7
CCOc1ccc2ccccc2c1C(=O)N1CCN(c2ccccc2)CC1	-16.5	-11.3	21.1	-38.0	19.8*
O=C(COC(=O)[C@H](Cc1c[nH]c2ccccc12)NC(=O)c1ccc(Cl)cc1)Nc1ccc2c(c1)OCO2	34.5*	-2.2	6.3	34.4	4.9
CO[C@@H]1CN(C)C(=O)c2cc(NS(=O)(=O)c3ccc(C)cc3)ccc2OC[C@H](C)N(Cc2nccs2)C[C@H]1C	·	2.6	·	·	·
CC(C)(C)NC(=O)c1ccc2nsnc2c1	-5.4	-2.9	66.9*	6.2	-6.3
Cc1ccc2cccc(NC(=S)NC(=O)c3c(Br)cnn3C)c2n1	-27.4	-4.0	16.1	-37.1	-6.4
CSc1ccccc1NC(=O)C(=O)c1c[nH]c2ccccc12	-6.2	-1.9	48.0*	-10.8	-4.5
C=C(C)COc1ccc(-c2[nH]ncc2Oc2cccc(OC)c2)c(O)c1	74.5*	-2.6	13.4	31.2	-18.0
O=C(NCCO)Nc1ccc2nc(-c3ccco3)c(-c3ccco3)nc2c1	-7.5	·	100.1*	-116.4	-3.4
CCOc1cccc(N)c1	-16.3	·	3.1	-4.1	·
CC(C)CNC(=O)C1(C)CCCCCN1Cc1ccccc1-c1ccccc1 (centres undefined)	·	-5.4	·	·	·
Cc1cc(C)n(C(=O)c2cccc(S(=O)(=O)N3CCCC3)c2)n1	0.1	-3.4	21.5	-11.6	20.8*
C=CCn1c(=N)c(C(=O)NCCCOC)cc2c(=O)n3cccc(C)c3nc21	-4.7	-0.5	61.0*	-20.4	18.4
COc1ccc(-c2n[nH]c(C)c2-c2ccc(Cl)cc2)c(O)c1	98.3*	-6.6	21.0	39.2	-3.1
O=C(NCc1ccccc1)c1cccc(COc2ccccc2Cl)c1	57.0*	-5.9	40.7	21.0	13.9
C=CCN1C(=O)c2ccc(C(=O)OCC(=O)N(CC)C3CCS(=O)(=O)C3)cc2C1=O (centres undefined)	-7.6	-6.6	41.7*	-5.1	·
O=C(N/C(=C\c1ccc([N+](=O)[O-])cc1)C(=O)N1CCCCC1)c1ccccc1Br	-28.0	-1.8	50.5*	-30.6	-3.7
CC1(C)OC(=O)C2=C(CC(CCc3ccccc3)OC2c2ccc(F)cc2)O1 (centres undefined)	·	-4.6	·	·	·
COCc1cc(N2CCN(C(=O)OC(C)(C)C)C[C@H]2C)ccc1N1CCN(Cc2ccccc2)[C@@H](C)C1	·	-7.0	·	·	·
O=C(C[C@H]1C[C@@H]2c3cc(NC(=O)c4cccnc4)ccc3O[C@@H]2[C@H](CO)O1)NCc1ccncc1	·	-5.3	·	·	·
Cc1cccc(N2CCN(C(=O)CSCc3c(C)noc3C)CC2)c1C	46.4*	·	29.8	17.7	7.0
C#CCN(C)Cc1ccccc1	0.2	2.6	14.1	5.0	-11.5
CCOc1ccc(OCC(=O)NCCS(=O)(=O)N2CCN(c3ccccc3)CC2)cc1	·	-5.9	·	·	·
